# Results reported in ChEMBL document CHEMBL1165965, “Synthesis and structure-activity relationships of 1,2,3,4-tetrahydropyrido[2,3-b]pyrazines as potent and selective inhibitors of the anaplastic lymphoma kinase” (Bioorg Med Chem, 2010).
# Columns and labels:
# [1] = biological target: T1, Tyrosine-protein kinase receptor TYRO3 (Homo sapiens) (UniProt Q06418); test: Inhibition of TYRO3 at 1 uM
# T1 sequence (whole entry): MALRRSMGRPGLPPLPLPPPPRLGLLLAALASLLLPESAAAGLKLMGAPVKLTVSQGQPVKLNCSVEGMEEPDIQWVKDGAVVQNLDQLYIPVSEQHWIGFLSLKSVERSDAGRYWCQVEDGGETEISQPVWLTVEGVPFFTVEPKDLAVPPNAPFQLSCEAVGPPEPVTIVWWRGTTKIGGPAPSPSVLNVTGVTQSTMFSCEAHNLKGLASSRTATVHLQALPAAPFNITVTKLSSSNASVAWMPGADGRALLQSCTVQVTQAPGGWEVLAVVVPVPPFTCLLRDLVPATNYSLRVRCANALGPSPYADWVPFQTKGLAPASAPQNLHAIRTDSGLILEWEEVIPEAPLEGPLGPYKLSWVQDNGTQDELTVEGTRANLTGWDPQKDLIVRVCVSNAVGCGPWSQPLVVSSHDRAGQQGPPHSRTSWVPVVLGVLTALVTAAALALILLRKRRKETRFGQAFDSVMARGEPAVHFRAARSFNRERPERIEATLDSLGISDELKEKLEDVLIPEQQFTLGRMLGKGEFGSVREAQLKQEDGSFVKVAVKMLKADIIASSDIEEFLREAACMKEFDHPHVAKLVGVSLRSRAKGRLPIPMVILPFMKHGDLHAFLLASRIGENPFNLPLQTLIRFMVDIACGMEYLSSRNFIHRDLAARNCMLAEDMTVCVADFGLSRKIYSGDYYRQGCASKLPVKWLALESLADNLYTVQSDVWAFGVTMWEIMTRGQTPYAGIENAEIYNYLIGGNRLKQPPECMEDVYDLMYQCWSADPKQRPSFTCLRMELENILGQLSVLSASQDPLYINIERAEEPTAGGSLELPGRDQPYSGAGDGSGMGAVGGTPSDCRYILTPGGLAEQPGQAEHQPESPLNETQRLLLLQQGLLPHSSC
# [2] = biological target: T2, Serine/threonine-protein kinase Nek1 (Homo sapiens) (UniProt Q96PY6); test: Inhibition of NEK1 at 1 uM
# T2 sequence (whole entry): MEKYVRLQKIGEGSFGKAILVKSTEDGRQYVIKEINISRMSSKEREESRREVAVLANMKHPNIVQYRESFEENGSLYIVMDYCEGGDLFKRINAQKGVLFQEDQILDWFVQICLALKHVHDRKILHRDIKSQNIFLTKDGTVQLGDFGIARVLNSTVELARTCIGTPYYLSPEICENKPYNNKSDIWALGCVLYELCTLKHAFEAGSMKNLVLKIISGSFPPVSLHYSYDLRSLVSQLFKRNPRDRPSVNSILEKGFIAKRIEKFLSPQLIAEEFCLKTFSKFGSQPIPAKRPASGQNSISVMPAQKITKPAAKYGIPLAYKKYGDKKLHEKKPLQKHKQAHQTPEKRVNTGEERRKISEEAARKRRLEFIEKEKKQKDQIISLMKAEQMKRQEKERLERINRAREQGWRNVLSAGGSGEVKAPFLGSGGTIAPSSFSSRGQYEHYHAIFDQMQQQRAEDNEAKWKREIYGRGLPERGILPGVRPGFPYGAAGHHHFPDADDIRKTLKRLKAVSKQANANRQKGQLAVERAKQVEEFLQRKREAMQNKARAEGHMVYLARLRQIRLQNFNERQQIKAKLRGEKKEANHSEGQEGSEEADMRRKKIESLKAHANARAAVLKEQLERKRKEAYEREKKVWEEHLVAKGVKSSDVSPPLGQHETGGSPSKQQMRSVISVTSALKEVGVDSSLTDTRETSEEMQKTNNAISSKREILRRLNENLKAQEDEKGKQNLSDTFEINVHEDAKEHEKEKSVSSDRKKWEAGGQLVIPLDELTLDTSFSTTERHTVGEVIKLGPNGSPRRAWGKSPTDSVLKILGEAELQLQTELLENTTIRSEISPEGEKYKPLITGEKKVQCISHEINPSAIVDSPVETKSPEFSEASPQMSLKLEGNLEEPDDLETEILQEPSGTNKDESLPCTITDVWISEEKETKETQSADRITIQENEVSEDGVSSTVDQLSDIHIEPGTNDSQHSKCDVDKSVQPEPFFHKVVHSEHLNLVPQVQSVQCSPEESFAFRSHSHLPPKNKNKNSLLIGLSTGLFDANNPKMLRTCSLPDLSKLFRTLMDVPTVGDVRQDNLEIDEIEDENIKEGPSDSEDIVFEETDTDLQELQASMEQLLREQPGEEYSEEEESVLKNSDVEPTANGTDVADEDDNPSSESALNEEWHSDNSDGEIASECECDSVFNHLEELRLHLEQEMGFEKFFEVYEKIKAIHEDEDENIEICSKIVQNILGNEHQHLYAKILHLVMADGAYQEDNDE
# [3] = biological target: NT-3 growth factor receptor (Homo sapiens) (UniProt Q16288); test: Inhibition of TRKC at 1 uM
# NT-3 growth factor receptor (Homo sapiens), sequence (Q16288 32-839 limits assumed): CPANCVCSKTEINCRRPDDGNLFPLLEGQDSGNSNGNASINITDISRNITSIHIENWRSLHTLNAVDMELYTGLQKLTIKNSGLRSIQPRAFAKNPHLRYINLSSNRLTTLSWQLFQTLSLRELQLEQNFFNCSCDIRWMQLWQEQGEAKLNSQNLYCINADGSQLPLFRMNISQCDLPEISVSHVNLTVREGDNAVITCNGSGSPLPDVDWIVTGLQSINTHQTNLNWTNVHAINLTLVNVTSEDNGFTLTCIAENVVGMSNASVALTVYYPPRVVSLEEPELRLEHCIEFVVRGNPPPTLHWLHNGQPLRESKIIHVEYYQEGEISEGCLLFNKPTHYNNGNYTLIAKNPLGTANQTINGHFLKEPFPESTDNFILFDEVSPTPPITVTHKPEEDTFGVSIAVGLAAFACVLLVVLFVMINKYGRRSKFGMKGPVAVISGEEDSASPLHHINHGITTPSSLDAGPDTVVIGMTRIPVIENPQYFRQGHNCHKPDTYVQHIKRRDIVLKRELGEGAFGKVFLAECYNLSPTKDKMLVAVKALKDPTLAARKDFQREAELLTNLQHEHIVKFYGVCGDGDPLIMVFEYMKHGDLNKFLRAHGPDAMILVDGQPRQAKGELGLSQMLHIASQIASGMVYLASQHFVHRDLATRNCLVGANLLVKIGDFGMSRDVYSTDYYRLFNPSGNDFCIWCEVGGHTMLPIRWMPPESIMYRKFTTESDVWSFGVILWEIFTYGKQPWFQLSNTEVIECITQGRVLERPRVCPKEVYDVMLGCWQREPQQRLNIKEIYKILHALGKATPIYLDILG
# [4] = biological target: T3, Serine/threonine-protein kinase TBK1 (Homo sapiens) (UniProt Q9UHD2); test: Inhibition of TBK1 at 1 uM
# T3 sequence (whole entry): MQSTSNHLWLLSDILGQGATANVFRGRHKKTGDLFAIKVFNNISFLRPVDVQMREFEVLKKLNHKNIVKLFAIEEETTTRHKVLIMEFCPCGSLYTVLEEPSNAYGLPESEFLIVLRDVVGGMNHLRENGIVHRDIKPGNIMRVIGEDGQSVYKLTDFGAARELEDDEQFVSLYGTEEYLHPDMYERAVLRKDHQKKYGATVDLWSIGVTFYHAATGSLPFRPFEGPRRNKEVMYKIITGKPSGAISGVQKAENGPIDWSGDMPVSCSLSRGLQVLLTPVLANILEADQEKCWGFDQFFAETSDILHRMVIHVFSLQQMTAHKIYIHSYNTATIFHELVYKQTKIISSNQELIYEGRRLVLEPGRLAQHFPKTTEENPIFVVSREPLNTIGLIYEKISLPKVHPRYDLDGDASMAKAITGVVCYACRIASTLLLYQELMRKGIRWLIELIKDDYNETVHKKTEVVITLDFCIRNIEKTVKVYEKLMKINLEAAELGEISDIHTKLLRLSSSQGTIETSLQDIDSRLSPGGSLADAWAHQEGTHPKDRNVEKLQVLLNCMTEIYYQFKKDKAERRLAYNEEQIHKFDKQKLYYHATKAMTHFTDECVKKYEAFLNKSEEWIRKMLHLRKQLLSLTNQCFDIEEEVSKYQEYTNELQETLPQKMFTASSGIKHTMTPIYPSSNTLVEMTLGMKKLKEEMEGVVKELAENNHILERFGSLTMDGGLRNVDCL
# [5] = system: Tyrosine-protein kinase ABL1 (Homo sapiens), P00519 [Y253F]; test: Inhibition of ABL1 Y253F mutant at 1 uM
# How it was run: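 Ambit KINOMEscan screen at a single concentration across a 250–400 kinase panel, recorded as percent inhibition. Selectivity was expressed as S(90), the fraction of kinases inhibited >90%.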
SMILES,inhibition [1] [%],inhibition [2] [%],inhibition [3] [%],inhibition [4] [%],inhibition [5] [%]
O=C(O)c1ccc(-c2cnc3c(c2)N(Cc2cc(Cl)ccc2C(F)(F)F)CCN3)cc1,< 50,–,< 50,–,–
O=C(c1ccc(-c2cnc3c(c2)N(Cc2cc(Cl)ccc2C(F)(F)F)CCN3)cc1)N1CCC(N2CCCC2)CC1,< 50,< 50,< 50,–,< 50
COC1CCN(C(=O)c2ccc(-c3cnc4c(c3)N(Cc3cc(Cl)ccc3C(F)(F)F)CCN4)cc2)CC1,< 50,< 50,< 50,–,< 50
CC(=O)N1CCN(c2cc(-c3cnc4c(c3)N(Cc3cc(Cl)ccc3C(F)(F)F)CCN4)ccn2)CC1,< 50,< 50,< 50,< 50,< 50
CN1CCN(c2ccc(-c3cnc4c(c3)N(Cc3cc(F)ccc3F)CCN4)cn2)CC1,< 50,< 50,< 50,< 50,< 50

# The next lines start with the values.
inhibition [1] [%],inhibition [2] [%],inhibition [3] [%],inhibition [4] [%],inhibition [5] [%],SMILES
< 50,< 50,< 50,< 50,< 50,CN1CCN(c2ccc(-c3cnc4c(c3)N(Cc3cc(Cl)ccc3C(F)(F)F)CCN4)cn2)CC1
< 50,< 50,< 50,< 50,< 50,FC(F)(F)c1ccc(Cl)cc1CN1CCNc2ncc(-c3ccnc(N4CCNCC4)c3)cc21
< 50,< 50,< 50,< 50,82,CN1CCN(c2ccc(-c3cnc4c(c3)N(Cc3c(F)ccc(F)c3Cl)CCN4)cn2)CC1
< 50,–,< 50,–,< 50,O=C(c1ccc(-c2cnc3c(c2)N(Cc2cc(Cl)ccc2C(F)(F)F)CCN3)cc1)N1CCCCC1
< 50,< 50,< 50,< 50,< 50,CN1CCN(c2ccc(-c3cnc4c(c3)N(Cc3cc(Cl)ccc3Cl)CCN4)cn2)CC1
